Data as given in ChEMBL document CHEMBL1149755, “Synthesis, physicochemical and anticonvulsant properties of new N-phenylamino derivatives of 2-azaspiro[4.4]nonane- and [4.5]decane-1,3-diones: part V” (Eur J Med Chem, 2008).
Calls of active or inactive are those of the source. The calls are words filed in the database; no cut-off is given here.

Experiments:
Mus musculus [1] = experiment: Anticonvulsant activity in ip dosed mouse after 4 hrs by maximal electroshock test; assay type: functional
Summary of the method: (§1)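 Phase I screen: intraperitoneal injection into mice as suspension in 0.5% methylcellulose at 30, 100 and 300 mg/kg; MES, subcutaneous pentylenetetrazole and rota-rod minimal motor impairment assessed at 0.5 h and 4 h after dosing (2 h also reported for some MES readings). Value is minimum dose showing activity or toxicity.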

Mus musculus [2] = experiment: Anticonvulsant activity in ip dosed mouse after 4 hrs by subcutaneous pentylenetetrazole test; assay type: functional; summary of the method: as §1
Mus musculus [3] = experiment: Anticonvulsant activity in mouse at 100 mg/kg, ip; assay type: functional, organism-based; set-up: dose 100 mg/kg; summary of the method: as §1
[4] = Lipophilicity, log kw of compound by RP-HPLC; assay type: physicochemical
Summary of the method: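 RP-HPLC on end-capped C18 column, acetonitrile-containing mobile phase at several concentrations; uracil as unretained marker for dead volume; UV detection at 214 nm, room temperature; three measurement sets averaged; log kw obtained by extrapolation of linear log k versus organic modifier fraction (log k = log kw − Sφ).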

Rattus norvegicus [5] = experiment: Neurotoxicity in rat at 30 mg/kg, po after 0.25 hrs by rotarod test; assay type: toxicity, organism-based; set-up: dose 30 mg/kg, route oral; settings: in vivo
Summary of the method: (§2)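 Phase VIa: oral administration to rats, four animals, fixed 30 mg/kg; MES protection and rota-rod neurotoxicity read at 0.25, 0.5, 1, 2 and 4 h post dose. Reported as number of animals protected (or showing toxicity) over number tested.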

Rattus norvegicus [6] = experiment: Neurotoxicity in rat at 30 mg/kg, po after 0.5 hrs by rotarod test; assay type: toxicity, organism-based; set-up: dose 30 mg/kg, route oral; settings: in vivo; summary of the method: as §2
Rattus norvegicus [7] = experiment: Neurotoxicity in rat at 30 mg/kg, po after 1 hr by rotarod test; assay type: toxicity, organism-based; set-up: dose 30 mg/kg, route oral; settings: in vivo; summary of the method: as §2
Rattus norvegicus [8] = experiment: Neurotoxicity in rat at 30 mg/kg, po after 2 hrs by rotarod test; assay type: toxicity, organism-based; set-up: dose 30 mg/kg, route oral; settings: in vivo; summary of the method: as §2
Rattus norvegicus [9] = experiment: Neurotoxicity in rat at 30 mg/kg, po after 4 hrs by rotarod test; assay type: toxicity, organism-based; set-up: dose 30 mg/kg, route oral; settings: in vivo; summary of the method: as §2
Rattus norvegicus [10] = organism: Rattus norvegicus; experiment: Displacement of [3H]muscimol from GABAA receptor in rat brain cortex; assay type: tissue-based
Summary of the method: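 Rat brain membranes washed repeatedly in ice-cold 50 mM Tris-HCl pH 7.4, stored at −20 °C at least 18 h; incubated 10 min at 0 °C with 3 nM [3H]muscimol (stock) and eight test concentrations 10^-11–10^-4 M; nonspecific binding with GABA; filtration, scintillation counting, duplicates, iterative curve fitting.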

Mus musculus [11] = experiment: Anticonvulsant activity in ip dosed mouse after 0.5 hrs by maximal electroshock test; assay type: functional; summary of the method: as §1
Mus musculus [12] = experiment: Anticonvulsant activity in ip dosed mouse after 0.5 hrs by subcutaneous pentylenetetrazole test; assay type: functional; summary of the method: as §1
Mus musculus [13] = experiment: Anticonvulsant activity in mouse at 300 mg/kg, ip; assay type: functional, organism-based; set-up: dose 300 mg/kg; summary of the method: as §1
Mus musculus [14] = experiment: Neurotoxicity in ip dosed mouse after 0.5 hrs by rotarod test; assay type: toxicity, organism-based; settings: in vivo; summary of the method: as §1
Mus musculus [15] = experiment: Neurotoxicity in ip dosed mouse after 4 hrs by rotarod test; assay type: toxicity, organism-based; settings: in vivo; summary of the method: as §1
Mus musculus [16] = experiment: Anticonvulsant activity in ip dosed mouse after 2 hrs by maximal electroshock test; assay type: functional; summary of the method: as §1
Mus musculus [17] = experiment: Toxicity in mouse at 30 mg/kg, ip; assay type: organism-based; set-up: dose 30 mg/kg, route intraperitoneal; settings: in vivo; summary of the method: as §1
Rattus norvegicus [18] = experiment: Anticonvulsant activity in po dosed rat after 2 hrs by maximal electroshock test; assay type: functional
Summary of the method: (§3)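 Phase II quantification in rats after oral dosing: median effective dose in MES and scPTZ seizure tests determined at the previously estimated time of peak effect, 2 h.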

Rattus norvegicus [19] = experiment: Anticonvulsant activity in po dosed rat after 2 hrs by subcutaneous pentylenetetrazole test; assay type: functional; summary of the method: as §3

Compound | Activity (Mus musculus [1]) [mg/kg] | logKw [4] | Activity (Rattus norvegicus [10]) | Activity (Mus musculus [13]) | Minimum neurotoxic dose (Mus musculus [14]) [mg/kg] | further results
O=C1CC2(CCCCC2)C(=O)N1Nc1ccc(Cl)cc1Cl | 100 | 2.634 | inactive | – | – | Activity (Mus musculus [2]): 300 mg/kg; Activity (Mus musculus [3]): Active; Activity (Rattus norvegicus [5]): Non-toxic; Activity (Rattus norvegicus [6]): Non-toxic; Activity (Rattus norvegicus [7]): Non-toxic; Activity (Rattus norvegicus [8]): Non-toxic; Activity (Rattus norvegicus [9]): Non-toxic
O=C1CC2(CCCC2)C(=O)N1Nc1ccccc1Cl | – | 2.095 | – | Active | – | Activity (Mus musculus [11]): 300 mg/kg; Activity (Mus musculus [12]): 300 mg/kg; Activity (Rattus norvegicus [5]): Non-toxic; Activity (Rattus norvegicus [6]): Non-toxic; Activity (Rattus norvegicus [7]): Non-toxic; Activity (Rattus norvegicus [8]): Non-toxic; Activity (Rattus norvegicus [9]): Non-toxic
O=C1CC(C2CCCCC2)C(=O)N1Nc1ccc(Cl)cc1Cl (stereo unspecified) | – | 2.896 | – | inactive | – | –
CC1CCCC2(CC(=O)N(Nc3ccc(Cl)cc3Cl)C2=O)C1 (stereo unspecified) | – | 2.976 | – | inactive | – | –
CC1CCC2(CC1)CC(=O)N(Nc1ccc(Cl)cc1Cl)C2=O (stereo unspecified) | – | 2.977 | – | inactive | 100 | Activity (Mus musculus [15]): 100 mg/kg
O=C1CC2(CCCC2)C(=O)N1Nc1ccc(Br)cc1 | 300 | 2.115 | inactive | Active | 100 | Activity (Mus musculus [12]): 300 mg/kg; Activity (Mus musculus [16]): 100 mg/kg
O=C1CC2(CCCCC2)C(=O)N1Nc1ccc(Br)cc1 | 100 | 2.337 | inactive | – | 30 | Activity (Mus musculus [3]): Active; Activity (Mus musculus [17]): Toxic
O=C1CC(C2CCCCC2)C(=O)N1Nc1ccccc1Cl (stereo unspecified) | – | 2.536 | – | inactive | – | –
O=C1CC2(CCCC2)C(=O)N1Nc1ccc(Cl)cc1Cl | 300 | 2.419 | inactive | – | 300 | Activity (Mus musculus [11]): 100 mg/kg; Activity (Mus musculus [3]): Active; Activity (Rattus norvegicus [5]): Non-toxic; Activity (Rattus norvegicus [6]): Non-toxic; Activity (Rattus norvegicus [7]): Non-toxic; Activity (Rattus norvegicus [8]): Non-toxic; Activity (Rattus norvegicus [9]): Non-toxic; ED50 (Rattus norvegicus [18]): > 180 mg/kg; TD50 (Rattus norvegicus [18]): > 250 mg/kg; ED50 (Rattus norvegicus [19]): > 125 mg/kg; TD50 (Rattus norvegicus [19]): > 250 mg/kg
CC1CCCCC12CC(=O)N(Nc1ccc(Br)cc1)C2=O (stereo unspecified) | 300 | 2.561 | – | Active | – | Activity (Mus musculus [15]): 300 mg/kg; Activity (Mus musculus [16]): 100 mg/kg
CC1CCCCC12CC(=O)N(Nc1ccccc1Cl)C2=O (stereo unspecified) | – | 2.515 | – | inactive | 100 | –
CC1CCCCC12CC(=O)N(Nc1ccc(Cl)cc1Cl)C2=O (stereo unspecified) | 300 | 2.847 | – | Active | – | Activity (Mus musculus [12]): 300 mg/kg
O=C1CC2(CCCCC2)C(=O)N1Nc1ccccc1Cl | – | 2.322 | – | inactive | – | –
